Legend:
[1] = target: T1, Adrenergic receptor alpha-2 (Homo sapiens, UniProt P08913+P18825+P18089); test: Compound was evaluated for Adrenergic activity against Alpha-2 adrenergic receptor in human platelets
T1 sequence (P08913 whole entry): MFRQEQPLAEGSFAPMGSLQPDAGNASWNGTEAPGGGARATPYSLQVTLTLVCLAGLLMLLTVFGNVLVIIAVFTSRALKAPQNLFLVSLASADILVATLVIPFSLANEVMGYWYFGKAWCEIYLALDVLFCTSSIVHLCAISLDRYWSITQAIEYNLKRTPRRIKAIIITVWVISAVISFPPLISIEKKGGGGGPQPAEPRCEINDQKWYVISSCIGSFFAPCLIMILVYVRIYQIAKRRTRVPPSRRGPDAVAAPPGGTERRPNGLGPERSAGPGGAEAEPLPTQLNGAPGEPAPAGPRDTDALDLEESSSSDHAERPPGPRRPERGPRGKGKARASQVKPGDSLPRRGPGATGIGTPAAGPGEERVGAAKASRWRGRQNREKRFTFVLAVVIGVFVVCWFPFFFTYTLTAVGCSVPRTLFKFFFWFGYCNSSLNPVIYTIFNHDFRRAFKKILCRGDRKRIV
T1 sequence (P18825 whole entry): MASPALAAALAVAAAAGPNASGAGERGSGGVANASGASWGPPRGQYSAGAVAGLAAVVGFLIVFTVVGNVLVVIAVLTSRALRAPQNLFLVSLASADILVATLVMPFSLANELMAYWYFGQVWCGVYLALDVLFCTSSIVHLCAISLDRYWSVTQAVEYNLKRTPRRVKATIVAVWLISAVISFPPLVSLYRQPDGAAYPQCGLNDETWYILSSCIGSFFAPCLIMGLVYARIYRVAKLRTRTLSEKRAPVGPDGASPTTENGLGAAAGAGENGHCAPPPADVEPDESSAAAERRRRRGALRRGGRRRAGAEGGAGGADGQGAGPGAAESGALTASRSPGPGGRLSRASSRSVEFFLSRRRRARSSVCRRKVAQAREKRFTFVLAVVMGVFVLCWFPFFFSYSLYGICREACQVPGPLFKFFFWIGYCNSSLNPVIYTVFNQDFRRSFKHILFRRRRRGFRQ
T1 sequence (P18089 whole entry): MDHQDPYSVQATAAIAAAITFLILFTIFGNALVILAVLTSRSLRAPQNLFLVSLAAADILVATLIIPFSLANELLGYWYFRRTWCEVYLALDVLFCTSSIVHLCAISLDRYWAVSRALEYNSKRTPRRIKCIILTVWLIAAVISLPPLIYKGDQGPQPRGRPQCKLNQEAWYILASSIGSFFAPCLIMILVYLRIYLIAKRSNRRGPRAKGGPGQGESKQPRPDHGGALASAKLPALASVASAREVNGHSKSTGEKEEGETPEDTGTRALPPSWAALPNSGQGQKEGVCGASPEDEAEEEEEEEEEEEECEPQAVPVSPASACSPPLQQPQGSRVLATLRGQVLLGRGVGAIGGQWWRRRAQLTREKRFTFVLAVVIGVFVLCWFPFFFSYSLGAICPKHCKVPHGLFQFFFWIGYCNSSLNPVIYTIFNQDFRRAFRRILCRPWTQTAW
Procedure, shortened: (§1)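 Platelet-rich plasma from drug-free human volunteers (no medication for 10 days) treated with 1 mM aspirin. Inhibitors added at various concentrations 1 min before epinephrine. Read-out is primary-wave aggregation. […] Potency ratio = IC50 of medetomidine / IC50 of analogue.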

Rattus norvegicus [2] = species: Rattus norvegicus; test: Molar concentration of analogue which shifts concentration curve of phenylephrine to the right by 2-fold (0.3 log units); format: functional
Procedure, shortened: (§2)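 Rat aorta (α1) antagonism. KB is the molar analogue concentration that shifts the phenylephrine concentration-response curve 2-fold (0.3 log units) to the right. Derived by computerized analysis of the concentration-response data.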

[3] = Potency ratio is defined as IC50(medetomidine)/IC50(compound); procedure, shortened: as §1
[4] = target: Adrenergic receptor alpha-1 (Rattus norvegicus) (UniProt P15823+P23944+P43140); test: Molar concentration towards Alpha-1 adrenergic receptor which shifts concentration curve of phenylephrine to the right by 2-fold (0.3 log units); procedure, shortened: as §2
Rattus norvegicus [5] = species: Rattus norvegicus; test: Percent maximal analogue response relative to phenylephrine =100%; format: functional
Procedure, shortened: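 Rat aorta (α1) contraction. The maximal response to each analogue is expressed as percent of the maximal response to the reference agonist phenylephrine (phenylephrine = 100%). Mean ± SEM, N = 4.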

[6] = Potency ratio is defined as EC50 (medetomidine) / EC50 (compound)
[7] = target: T1, Adrenergic receptor alpha-2; test: Compound was tested for Adrenergic activity against Alpha-2 adrenergic receptor from rat aorta; format: tissue-based
[8] = target: T2, Adrenergic receptor alpha-1 (Rattus norvegicus, UniProt P15823+P23944+P43140); test: Compound was evaluated for Adrenergic activity against Alpha-1 adrenergic receptor from rat aorta
T2 sequence (P15823 whole entry): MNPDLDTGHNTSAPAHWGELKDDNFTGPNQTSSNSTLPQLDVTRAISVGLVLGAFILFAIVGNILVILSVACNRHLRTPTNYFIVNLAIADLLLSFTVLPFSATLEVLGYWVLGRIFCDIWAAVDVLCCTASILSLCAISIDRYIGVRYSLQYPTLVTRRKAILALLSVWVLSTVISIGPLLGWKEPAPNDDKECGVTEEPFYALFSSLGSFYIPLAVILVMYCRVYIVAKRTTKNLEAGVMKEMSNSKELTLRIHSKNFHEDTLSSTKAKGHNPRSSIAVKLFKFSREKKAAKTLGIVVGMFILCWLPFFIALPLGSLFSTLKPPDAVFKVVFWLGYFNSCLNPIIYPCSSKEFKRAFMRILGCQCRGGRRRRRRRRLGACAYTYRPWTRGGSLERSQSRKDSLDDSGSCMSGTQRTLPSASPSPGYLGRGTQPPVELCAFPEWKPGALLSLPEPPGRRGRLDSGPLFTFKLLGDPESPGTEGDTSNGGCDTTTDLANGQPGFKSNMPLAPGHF
T2 sequence (P23944 whole entry): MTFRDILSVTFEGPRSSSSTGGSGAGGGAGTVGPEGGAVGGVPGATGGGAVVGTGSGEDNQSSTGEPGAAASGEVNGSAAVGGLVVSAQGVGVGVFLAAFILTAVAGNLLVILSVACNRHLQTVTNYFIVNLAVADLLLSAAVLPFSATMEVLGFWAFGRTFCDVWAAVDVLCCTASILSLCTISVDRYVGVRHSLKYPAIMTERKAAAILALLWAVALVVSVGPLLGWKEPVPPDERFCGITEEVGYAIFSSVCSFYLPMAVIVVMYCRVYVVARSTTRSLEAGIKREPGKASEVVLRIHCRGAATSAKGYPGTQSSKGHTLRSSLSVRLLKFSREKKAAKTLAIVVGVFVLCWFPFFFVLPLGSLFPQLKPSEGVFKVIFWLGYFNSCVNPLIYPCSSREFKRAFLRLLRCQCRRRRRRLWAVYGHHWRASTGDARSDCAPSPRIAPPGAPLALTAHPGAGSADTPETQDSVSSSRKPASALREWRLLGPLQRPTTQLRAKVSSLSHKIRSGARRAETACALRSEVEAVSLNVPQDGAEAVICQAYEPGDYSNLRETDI
T2 sequence (P43140 whole entry): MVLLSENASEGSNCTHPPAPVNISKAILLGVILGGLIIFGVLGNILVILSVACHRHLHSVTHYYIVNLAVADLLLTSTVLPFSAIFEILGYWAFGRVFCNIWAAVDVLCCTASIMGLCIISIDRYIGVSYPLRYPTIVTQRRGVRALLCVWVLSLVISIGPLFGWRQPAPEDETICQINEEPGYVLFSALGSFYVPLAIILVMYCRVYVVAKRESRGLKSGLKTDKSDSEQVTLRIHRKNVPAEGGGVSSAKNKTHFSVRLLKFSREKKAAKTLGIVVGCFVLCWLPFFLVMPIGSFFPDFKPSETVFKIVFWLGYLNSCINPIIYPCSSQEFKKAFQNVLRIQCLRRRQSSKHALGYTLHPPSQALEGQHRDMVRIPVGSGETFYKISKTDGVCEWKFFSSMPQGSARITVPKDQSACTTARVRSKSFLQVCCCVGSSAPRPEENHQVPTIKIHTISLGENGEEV

SMILES | IC50 [1] | KB (Rattus norvegicus [2]) | Potency ratio [3] | Kb [4] | Max (Rattus norvegicus [5]) | Potency ratio [6] | IC50 [7] | EC50 [8]
CC(C1=NCCN1)c1ccc2ccccc2c1.Cl (stereo not given) | 0.016 nM | 0.26 µM | 0.21 |  |  |  |  | 
CC(c1ccc2ccccc2c1)c1ncc[nH]1.O=C(O)C(=O)O (stereo not given) | 0.61 nM | 1.5e-06 µM | 0.0054 |  |  |  |  | 
CC(c1ccc2ccccc2c1)c1c[nH]cn1.Cl (stereo not given) | 0.12 nM |  | 0.028 | 68 nM |  |  |  | 
CC(C1=NCCN1)c1cccc2ccccc12.Cl (stereo not given) | 0.014 nM |  | 0.24 |  | 62% | 0.57 |  | 
CC(c1c[nH]cn1)c1cccc2ccccc12.Cl (stereo not given) |  |  | 0.97 |  | 27% | 1.6 | 0.0034 nM | 200 nM
CC(c1ncc[nH]1)c1cccc2ccccc12.Cl (stereo not given) | 0.26 nM |  | 0.013 |  | 40% | 0.04 |  | 
Cc1cccc(C(C)c2c[nH]cn2)c1C.Cl (stereo not given) [MEDETOMIDINE HYDROCHLORIDE] |  |  |  |  | 42% |  |  | 310 nM
Cl.c1ccc2c(Cc3ncc[nH]3)cccc2c1 | 0.034 nM |  | 0.097 |  | 56% | 1.6 |  | 200 nM
Cl.c1ccc2c(CC3=NCCN3)cccc2c1 [NAPHAZOLINE HYDROCHLORIDE] |  |  |  |  | 68% |  |  | 

From ChEMBL document CHEMBL1125381, “Synthesis and alpha-adrenergic activities of 2- and 4-substituted imidazoline and imidazole analogues” (J Med Chem, 1992)
